Compound activity deposited in PubChem BioAssay by several laboratories.
This is a sample that favours compounds with a hit; in the whole collection about 2.9% have one here.
Runt-SMMHC FRET: inhibitors of human RUNX1 Runt domain binding to CBFb-SMMHC; Cerulean-Runt/Venus-CBFb-SMMHC FRET ratio 530/480, 1 h; inhibition, % at 20 µM; actives 0.74% (n = 220,000);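 active = mean inhibition across duplicate retests at 20 µM reaching about 50%, limit read from the data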;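 also: 0% = DMSO wells and 100% = wells with excess untagged CBFb-SMMHC; inhibitors lower the FRET ratio by blocking Runt binding to CBFb-SMMHC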
RanGTP-Imp inh: inhibitors of RanGTP-importin-beta interaction, primary screen, biochemical, FRET, CFP-Ran, YFP-importin-beta, homogeneous; cell-free CFP-Ran/YFP-importin-beta FRET ratio; inhibition, % (no concentration beside the values); actives 1.1% (n = 300,000); AID 2216;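 active = more than half of the replicate wells show a fall in the fluorescence ratio signal beyond about 16%, limit read from the data, passing the limit was not always enough; inconclusive = exactly half of the replicate wells pass the set limit; inactive = fewer than half of replicates pass the limit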;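 also: 0% = DMSO wells and 100% = Ran loaded with GDP instead of GTP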
RBBP9 inh: blocks human serine hydrolase RBBP9; O75884; recombinant RBBP9, FP-Rh probe fluorescence polarization; actives 0.2% (n = 220,000); inhibition, % at 7.94 µM;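 active = inhibition above the campaign mean of all tested compounds plus 3 SD, cut at about 14% in these data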;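 also: plate controls were DMSO wells with RBBP9 for no effect and wells lacking RBBP9 protein for full effect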
Target sequence (O75884 whole entry, looked up): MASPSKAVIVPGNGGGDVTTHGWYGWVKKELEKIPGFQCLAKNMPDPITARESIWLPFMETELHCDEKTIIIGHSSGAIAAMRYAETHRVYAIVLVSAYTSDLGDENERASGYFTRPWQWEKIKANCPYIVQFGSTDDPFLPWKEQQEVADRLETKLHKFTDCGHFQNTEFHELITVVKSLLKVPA
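Test system: recombinant human RBBP9. Quantity: 2.5 µM RBBP9 dispensing solution, before mixing. Detection: FP readout at 525/598 nm. Reagent: Serine-hydrolase probe FP-Rh, 375 nM pre-mixing. Measure: % inhibition. Control set: DMSO-treated enzyme wells and wells lacking RBBP9. Buffer or medium: Tris-NaCl-Pluronic buffer, pH 8.0. Times: preincubation 30 min plus labeling 45 min at 25 °C.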
Hck Nef HTS: human Hck-Nef kinase inhibition; P08631; Recombinant Hck-YEEI plus Nef, Z-Lyte FRET kinase assay; inhibition, % at 20 µM; actives 0.68% (n = 220,000); AID 463187;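 active = Hck-Nef kinase inhibition above about 50%, limit read from the data; inactive = inhibition below that limit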;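 also: 0% = DMSO with Hck plus Nef and 100% = Hck alone without Nef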
PfM18AAP inh: blocks P. falciparum M18 aspartyl aminopeptidase | recombinant PfM18AAP, H-Glu-NHMec fluorogenic cleavage | inhibition, % at 7.35 µM | actives 1.2% (n = 290,000);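 active = inhibition above the campaign mean inhibition over all tested compounds plus 3 SD, cut at about 28% in these data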;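 also: 0% = plate median of test compound wells and 100% = 2 mM ZnCl2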
Runt-CBFb FRET: Runt domain-CBFb interaction inhibition; Q01196+Q13951; Cerulean-Runt/Venus-CBFb FRET ratio 530/480, 1 h; inhibition, % at 20 µM; actives 0.46% (n = 220,000);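 active = inhibition over about 50% at 20 µM in the single-dose screen, limit read from the data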;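 also: 0% = DMSO wells and 100% = excess unlabeled CBFb competitor control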
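Buffer or medium: Tris pH 7.5 buffer with BSA. Assay system: Cerulean-labeled Runt domain protein. Amount: each fluorescent fusion protein 100 nM. Read-out basis: loss of energy transfer signal. Incubation: 1 h compound exposure, room temperature. Probe or stimulus: Venus-CBFb binding partner, 100 nM. Detection: FRET, excitation 422 nm, emission at 530 and 480 nm.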
YIC counter: counter-screen: alters YIC FRET probe signal; shares compounds with RanGTP-Imp inh; Purified YIC probe, intramolecular FRET ratio YFP/CFP; IC50, µM; actives 40% (n = 1,000); AID 435026;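 active = fitted half-maximal inhibitory concentration no more than tenfold above the top dose tested; inconclusive = flat fit with 30 to 70% activity, or poor fit; inactive = half-maximal concentration beyond tenfold above the top dose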
* marks the source's active call; other numbers are inactive results; u = inconclusive; x = no result given.

SMILES | Runt-SMMHC FRET | RanGTP-Imp inh | RBBP9 inh | Hck Nef HTS | PfM18AAP inh | Runt-CBFb FRET | YIC counter
CCOC(=O)CC(NS(=O)(=O)c1ccc2[nH]c(=O)sc2c1)c1ccc(C)cc1 (stereo unspecified) | x | -1 | x | x | 2 | x | x
Cc1cc(C2C(C#N)=C(N)SC(N)=C2C#N)c(C)s1 | 32 | 34* | -4 | -6 | 12 | 24 | >50
Clc1ccc(C2=CC(c3ccco3)n3ncnc3N2)cc1 (stereo unspecified) | -78 | -83 | 3 | -1 | 10 | x | x
O=Cc1ccc(N2N=C(c3ccccc3)CC2c2ccccc2)cc1 (stereo unspecified) | x | 8 | x | x | 8 | x | x
Cc1c(Cl)cccc1NC(=O)CCNC(=O)N1CC(=O)Nc2ccccc21 | x | 4 | x | x | -6 | x | x
O=C(c1cc(COc2ccc(F)cc2Cl)on1)N1CCCC(c2ccccc2)C1 (stereo unspecified) | 2 | 18* | -11 | 26 | -2 | -3 | >50
O=C(O)/C(=C\c1ccccc1Cl)c1ccc(S(=O)(=O)N2CCCCC2)s1 | -5 | u | -12 | 2 | 4 | 0 | x
CCCOC(=O)CSC1=C(C#N)C(c2ccccc2OC)C(C#N)C(=O)N1 (stereo unspecified) | 1 | 26* | 2 | 9 | 7 | 3 | >50
COCCCNC(=S)N1CCC(C(=O)c2ccc(Cl)cc2)CC1 | x | -1 | x | x | 12 | x | x
O=c1nc(-c2ccccc2Cl)c2cc(F)ccc2[nH]1 | x | 25* | x | x | 5 | x | >50
N#Cc1ccccc1OCCN1C(=O)c2ccccc2C1=O | 4 | -6 | -1 | 16 | 3 | -2 | x
CCOC(=O)/C(C#N)=C\c1ccc(N2CCN(C)CC2)cc1 | 44 | 21* | -5 | 29 | 2 | 14 | 16*
O=C(CCN1C(=O)[C@@H]2Cc3ccccc3CN2C1=O)N[C@H](Cc1ccccc1)C(=O)O | x | 3 | x | x | -1 | x | x
COc1ccc(-c2cc(C)no2)cc1S(=O)(=O)NCCc1ccco1 | x | u | x | x | -4 | x | x
CCOC(=O)c1c(NC(=O)CSc2nnc3c(n2)[nH]c2ccccc23)sc2c1CCN(C)C2 | x | 24* | -8 | 4 | -1 | x | >50
CCCCN1Cc2c(nc3cc(-c4ccco4)[nH]n3c2=O)C1=O | 8 | -1 | -3 | 16 | 2 | 15 | x
CCCn1nc(NC(=O)CC(C)C)c2cc3cccc(C)c3nc21 | x | 20* | x | x | -3 | x | 32*
O=C(NNc1c2ccccc2nc2ccccc12)c1ccc(O)cc1O | 48 | 38* | -1 | 0 | 12 | 13 | >50
Cc1ccc(S(=O)(=O)c2cc3c(=O)n4cccc(C)c4nc3n(C3CCCCC3)c2=N)cc1 | x | 34* | x | x | -2 | x | 3.9*
COc1ccc(-n2c(C)nnc2SCC(=O)N2CCOCC2)cc1 | x | u | x | x | 1 | x | x
O=C(COC(=O)CSCC(=O)N1CCCCC1)Nc1ccc(Cl)cc1 | 4 | 28* | -2 | 2 | -9 | -2 | >50
COc1cc2c(cc1NC(=S)Nc1cccc3ccccc13)oc1ccccc12 | 3 | 18* | 1 | 1 | 10 | 8 | >50
O=C(Cn1c2ccccc2c(=O)c2ccccc21)Nc1ccccc1F | 83 | 36* | -7 | 16 | -3 | 119* | 6.6*
N#Cc1c(-c2ccccc2)cc(-c2cccs2)nc1SCC(=O)O | x | -4 | x | x | 4 | x | x
CCC1CCCCN1CCCNC(=O)CCC(=O)N1CCOc2ccccc21 (stereo unspecified) | x | 0 | x | x | -3 | x | x
O=c1c2ccccc2oc2ccc(NCCCN3CCOCC3)cc12 | x | -12 | x | x | 5 | x | x
CC1=NN(C(=O)Cn2nc([N+](=O)[O-])cc2C)C(O)(C(F)(F)F)C1 (stereo unspecified) | -1 | 18* | -5 | 3 | 3 | 0 | >50
O=C(NNc1c2ccccc2nc2ccccc12)C12CC3CC(CC(C3)C1)C2 | 9 | 24* | 6 | 23 | 3 | 11 | >50
O=C(Cn1c(=O)c2cccn2c2cccnc21)NCCCN1CCN(c2ccc(F)cc2)CC1 | x | 32* | x | x | 3 | x | >50
